Laboratory results: ChEMBL document CHEMBL2086236, “Discovery of pyrrolo[3,2-c]quinoline-4-one derivatives as novel hedgehog signaling inhibitors” (Bioorg Med Chem, 2012)

Key:
[1] = Clearance in human hepatic microsomes by LC-MS/MS analysis; format: ADME, Microsome; settings: liver microsomes, read-out: CLH
Summary of the method: (§1)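 Liver microsomes (0.2 mg protein/mL) were incubated with 1 µmol/L test compound in 50 mmol/L potassium phosphate, pH 7.4. The reaction was started with an NADPH-generating system (MgCl₂, glucose-6-phosphate, β-NADP+, G6P dehydrogenase) added at 20% of the reaction volume. Clearance was reported in µL/min/mg.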

[2] = target: Sonic hedgehog protein (Mus musculus, UniProt Q62226); test: Inhibition of recombinant mouse Shh expressed in […] assessed as inhibition of Gli1 expression after 48 hrs by luciferase reporter gene assay; format: cell-based, NIH/3T3
Chain of Sonic hedgehog protein (Q62226 25-198 limits assumed): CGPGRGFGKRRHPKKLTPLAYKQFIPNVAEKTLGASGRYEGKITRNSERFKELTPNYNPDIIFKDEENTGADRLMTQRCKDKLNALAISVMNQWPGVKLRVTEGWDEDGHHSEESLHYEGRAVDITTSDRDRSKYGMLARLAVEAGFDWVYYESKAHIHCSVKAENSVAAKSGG
Summary of the method: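 NIH3T3 cells stably carrying a Gli-luciferase reporter (kept in DMEM/10% FBS, 500 µg/mL G418) were seeded on collagen-coated plates overnight. Compounds (final 0.03–1000 nM, n = 4 wells) were added with recombinant mouse Shh-N at final 1 µg/mL in 5.8% FBS, then incubated 48 h. Controls were 0.1% DMSO ± Shh-N (n = 10). Read-out was luciferase luminescence; IC50 is the mean of four measurements.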

[3] = Clearance in mouse hepatic microsomes by LC-MS/MS analysis; format: ADME, Microsome; settings: liver microsomes, read-out: CLH; summary of the method: as §1
[4] = target: Voltage-gated inwardly rectifying potassium channel KCNH2 (Homo sapiens, UniProt Q12809); test: inhibition of human ERG
Chain of Voltage-gated inwardly rectifying potassium channel KCNH2 (Q12809 whole entry): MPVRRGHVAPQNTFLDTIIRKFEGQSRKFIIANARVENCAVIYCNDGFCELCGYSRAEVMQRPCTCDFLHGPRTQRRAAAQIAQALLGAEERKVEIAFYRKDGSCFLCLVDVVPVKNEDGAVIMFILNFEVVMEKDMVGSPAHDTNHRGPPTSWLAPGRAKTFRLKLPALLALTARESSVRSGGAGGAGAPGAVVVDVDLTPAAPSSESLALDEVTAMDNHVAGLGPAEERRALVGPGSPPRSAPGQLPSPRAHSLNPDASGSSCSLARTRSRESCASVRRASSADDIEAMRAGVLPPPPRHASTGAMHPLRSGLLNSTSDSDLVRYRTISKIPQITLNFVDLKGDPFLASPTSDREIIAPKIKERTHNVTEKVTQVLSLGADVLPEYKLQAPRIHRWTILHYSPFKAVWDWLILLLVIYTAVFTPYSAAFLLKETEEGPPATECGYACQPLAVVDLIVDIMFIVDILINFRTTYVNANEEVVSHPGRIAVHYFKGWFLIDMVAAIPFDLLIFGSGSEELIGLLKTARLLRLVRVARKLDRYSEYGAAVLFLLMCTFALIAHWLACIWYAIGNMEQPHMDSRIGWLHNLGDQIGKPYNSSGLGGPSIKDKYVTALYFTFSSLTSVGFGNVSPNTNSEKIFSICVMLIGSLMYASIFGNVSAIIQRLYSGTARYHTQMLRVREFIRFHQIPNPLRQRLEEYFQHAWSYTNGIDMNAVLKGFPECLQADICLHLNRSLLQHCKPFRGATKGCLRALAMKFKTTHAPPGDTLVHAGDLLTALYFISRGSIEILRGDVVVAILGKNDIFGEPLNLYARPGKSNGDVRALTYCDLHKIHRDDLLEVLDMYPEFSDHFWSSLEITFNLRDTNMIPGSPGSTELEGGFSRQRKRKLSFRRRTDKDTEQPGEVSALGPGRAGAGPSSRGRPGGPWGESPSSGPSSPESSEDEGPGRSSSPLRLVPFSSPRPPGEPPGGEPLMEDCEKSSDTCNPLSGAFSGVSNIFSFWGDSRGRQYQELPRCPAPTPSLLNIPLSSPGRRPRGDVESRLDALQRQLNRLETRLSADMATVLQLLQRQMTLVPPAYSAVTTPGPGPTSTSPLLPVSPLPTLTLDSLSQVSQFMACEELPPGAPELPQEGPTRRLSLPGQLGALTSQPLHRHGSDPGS

[5] = Antitumor activity against Ptch+/- p53-/- double-mutant mouse medulloblastoma allograft model assessed as tumor growth rate at 6.25 mg/kg, po bid for 2 weeks measured up to 21 days relative to control; format: functional, Medulloblastoma cell
Summary of the method: (§2)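 Nude mice carrying subcutaneous Ptch+/- p53-/- medulloblastoma allografts (passaged in vivo) were dosed orally twice daily for 2 weeks, suspended in 0.5% methylcellulose, vs vehicle, once tumors reached an average of 150–250 mm³. Tumors were measured by caliper, with V = (a × b²)/2. T/C% = mean treated (Vend−Vstart)/control (Vend−Vstart) × 100. Body weight was followed. Points are mean SD of duplicates; 1-tailed Dunnett's test vs controls.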

[6] = test system: Mus musculus; test: In vivo inhibition of Shh signalling in mouse xenografted with PAN-04 cells assessed as Gli1 expression at 25 mg/kg, po bid measured after 24 hrs post first dose relative to control; values are per cent of control; settings: PAN-04, po
[7] = test system: Mus musculus; test: Toxicity against Ptch+/- p53-/- double-mutant mouse medulloblastoma allograft model assessed as body weight loss at 6.25 mg/kg, po bid for 2 weeks; format: organism-based; parameters: dose 6.25 mg/kg, route oral; settings: in vivo, 336 h; summary of the method: as §2
[8] = Binding affinity to human Smo expressed in 293T cells after 1 hr by fluorescence analysis; format: cell-based
Summary of the method: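 293T cells were transiently transfected overnight with HA-tagged human Smo, then plated at 6×10⁴ cells/well. Compounds (final 0.03–1000 nM) were incubated 1 h with 2 nM BODIPY-cyclopamine, n = 3 wells per concentration. Media or excess unlabelled cyclopamine set the 0%/100% inhibition controls (n = 5). Cell fluorescence was read by flow cytometry after Versene detachment.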

| Structure (SMILES) | microsomal CLint [1] | IC50 [2] | microsomal CLint [3] | IC50 [8] | inhibition (INH) [4] | Activity [5] | level, % of control at 25 mg/kg [6] | Activity [7] |
| --- | --- | --- | --- | --- | --- | --- | --- | --- |
| CCC(=O)Cn1c(=O)c2c(OC)c(C(=O)NC3CCN(CCO)CC3)n(C)c2c2ccccc21 | 3 µL/min/mg | > 100 nM | < 1 µL/min/mg | – | – | – | – | – |
| COc1c(C(=O)NCCN2CCCC2)oc2c1c(=O)n(CC(=O)c1ccccc1)c1ccccc21 | – | > 1000 nM | – | – | – | – | – | – |
| COc1c(C(=O)NCCN2CCCCC2)n(C)c2c1c(=O)n(CC(=O)c1ccccc1)c1ccccc21 | 30 µL/min/mg | 9.6 nM | 192 µL/min/mg | – | – | – | – | – |
| COc1c(C(=O)NCCN2CCOCC2)n(C)c2c1c(=O)n(CC(=O)c1ccccc1)c1ccccc21 | 73 µL/min/mg | 22 nM | 237 µL/min/mg | – | – | – | – | – |
| COc1c(C(=O)NC2CCNCC2)n(C)c2c1c(=O)n(CC(=O)c1ccccc1)c1ccccc21 | 2 µL/min/mg | 21 nM | 10 µL/min/mg | – | – | – | – | – |
| COc1c(C(=O)NC2CCN(CCO)CC2)n(C)c2c1c(=O)n(CCc1ccccc1)c1ccccc21 | 72 µL/min/mg | 150 nM | 48 µL/min/mg | – | – | – | – | – |

Now those with a lower IC50 [2], led by results:

| microsomal CLint [1] | IC50 [2] | microsomal CLint [3] | IC50 [8] | Structure (SMILES) | inhibition (INH) [4] | Activity [5] | level, % of control at 25 mg/kg [6] | Activity [7] |
| --- | --- | --- | --- | --- | --- | --- | --- | --- |
| – | 5.1 nM | – | – | COc1c(C(=O)NCCN2CCCC2)sc2c1c(=O)n(CC(=O)c1ccccc1)c1ccccc21 | – | – | – | – |
| 14 µL/min/mg | 2.9 nM | 95 µL/min/mg | – | COc1c(C(=O)NCCN2CCCC2)n(C)c2c1c(=O)n(CC(=O)c1ccccc1)c1ccccc21 | – | – | – | – |
| 26 µL/min/mg | 7 nM | 155 µL/min/mg | – | CCOc1c(C(=O)NCCN2CCCC2)n(C)c2c1c(=O)n(CC(=O)c1ccccc1)c1ccccc21 | – | – | – | – |
| 6 µL/min/mg | 6.6 nM | 9 µL/min/mg | – | COc1c(C(=O)NC2CCN(CCO)CC2)n(C)c2c1c(=O)n(CC(=O)c1ccccc1)c1ccccc21 | Active | – | – | – |
| < 1 µL/min/mg | 4.6 nM | 11 µL/min/mg | 41 nM | COc1c(C(=O)NC2CCN(C(=O)CO)CC2)n(C)c2c1c(=O)n(CC(=O)c1ccccc1)c1ccccc21 | Not Active | 3% | 5% | Non-toxic |
